Series [1] is described as follows: Rate constant at a concentration of 2.54M*10e-3 was determined. Type of series: ADME. The gist of the method:
(§1)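 Decomposition was followed in aqueous solution. Rate constants and half-lives were calculated assuming apparent first-order kinetics.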

Series [2] can be described thus: Half-life evaluated in 0.1 M phosphate buffer, 37 degree Centigrade. It counts as ADME. The procedure, abridged: as §1
Series [3] relates to Mus musculus. Nature of the series: Increase in life span was tested after administration of single maximal effective ip dose at 100 mg/kg (0.4 mmol/kg) in L1210 leukemia in mice. The conditions noted are these: route intraperitoneal. Type of series: functional. The procedure, abridged:
(§2)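 L1210 leukemia-bearing mice got a single ip dose on the first day after transplantation. Read-out was median survival in days, treated (T) versus control (C). %ILS = (T − C)/C × 100. Doses are given in both mg/kg and mmol/kg; "tox" marks doses that were toxic.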

Series [4] relates to Mus musculus. Description: Increase in life span was tested after administration of single ip dose at 200 mg/kg (0.8 mmol/kg) in L1210 leukemia in mice; Toxic. Type of series: toxicity, organism-based. Also on record: dose 200 mg/kg, route intraperitoneal. The conditions noted are these: in vivo. The procedure, abridged: as §2
In series [5] the test system is Mus musculus. Description: Increase in life span was tested after administration of single maximal effective ip dose at 20 mg/kg (0.08 mmol/kg) in L1210 leukemia mice. It counts as functional. The conditions noted are these: route intraperitoneal. The procedure, abridged: as §2
Series [6] concerns Mus musculus. Nature of the series: Increase in life span was tested after administration of single ip dose at 40 mg/kg (0.16 mmol/kg) in L1210 leukemia mice; Toxic. It counts as toxicity, organism-based. More on the design: dose 40 mg/kg, route intraperitoneal. The following applies: in vivo. The procedure, abridged: as §2
Series [7] relates to Mus musculus. Description: Increase in life span was tested after administration of single maximal effective ip dose at 20 mg/kg (0.11 mmol/kg) in L1210 leukemia in mice. Type of series: functional. The following applies: route intraperitoneal. The gist of the method: as §2
In series [8] the test system is Mus musculus. Nature of the series: Increase in life span was tested after administration of single ip dose at 38 mg/kg (0.21 mmol/kg) in L1210 leukemia in mice; Toxic. More on the design: dose 38 mg/kg, route intraperitoneal. It counts as toxicity, organism-based. The conditions noted are these: in vivo. The gist of the method: as §2

The record followed here is ChEMBL document CHEMBL1124239, “Decomposition of N-(2-chloroethyl)-N-nitrosocarbamoyl amino acid amides” (J Med Chem, 1988).

Turning to `NC(=O)C1CCCN1C(=O)N(CCCl)N=O` (stereo not given), in series [1], the k is 0.00274 min⁻¹. Moreover, the half-life – broadly, the time in which the quantity being followed falls by half – in series [2] stood at 4.26 h. Further, the increase in lifespan (ILS) – broadly, the gain in survival time of treated over control animals, in per cent – at 100 mg/kg in series [3] is 420%. Further, in series [4], the ILS entry is on record as “Toxic”.

With `CC(C)C(NC(=O)N(CCCl)N=O)C(N)=O` (stereo not given), the ILS at 20 mg/kg in series [5] is 212%. This compound gave a k in series [1] of 0.0452 min⁻¹. Besides, the ILS entry in series [6] was “Toxic”. Besides, the half-life in series [2] came out at 0.258 h.

In series [7], `O=NN(CCCl)C(=O)NCCCl` [CARMUSTINE] showed an ILS at 20 mg/kg of 115%. In series [8], the ILS entry is listed as “Toxic”.
